15 molecules from ChEMBL document CHEMBL1255372 (2008) can be followed below.

In brackets after ≈: the same amount, converted by molar mass. A value given as a limit tells only on which side of the number the result lay.

Common to all, as to type: functional
For test [1], the system named is Klebsiella pneumoniae. The test can be described thus: Antibacterial activity against Klebsiella pneumoniae isolate VA375 with blaKPC-3, qnrA1, blaTEM-1, blaSHV-11 genes by CLSI method.
Test [2] relates to Escherichia coli. The test can be described thus: Antibacterial activity against Escherichia coli J53 transconjugated with Klebsiella pneumoniae isolate VA367 containing blaKPC-3, qnrB19, blaTEM-1, blaSHV-11, aac(6')-1b genes by CLSI method.
Test [3] has as its system Klebsiella pneumoniae. The test can be described thus: Antibacterial activity against Klebsiella pneumoniae isolate VA367 with blaKPC-3, qnrB19, blaTEM-1, blaSHV-11, blaSHV-12, aac(6')-1b genes by CLSI method.
Test [4] relates to Escherichia coli. The test can be described thus: Antibacterial activity against Escherichia coli J53 transconjugated with Klebsiella pneumoniae isolate VA375 containing qnrA1, blaTEM-1, blaSHV-11genes by CLSI method.
In test [5] the test system is Escherichia coli. Kind of test: Antibacterial activity against Escherichia coli J53 by CLSI method.
The test system of test [6] is Escherichia coli. Kind of test: Antibacterial activity against Escherichia coli J53 transconjugated with Klebsiella pneumoniae isolate VA367 containing blaKPC-3, qnrB19, blaTEM-1, blaSHV-11, aac(6')-1b genes by Etest method. The gist of the method: (§1)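 Test strains were E. coli J53 (rifampin-resistant recipient) transconjugants obtained by conjugation with the K. pneumoniae donor isolate. After overnight incubation, the donor–recipient mixture was plated on MacConkey agar containing ceftazidime (10 mg/liter) plus rifampin (100 mg/liter) to select transconjugants. Etest conditions are not described.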

Test [7] concerns Klebsiella pneumoniae. Kind of test: Antibacterial activity against Klebsiella pneumoniae isolate VA375 with blaKPC-3, qnrA1, blaTEM-1, blaSHV-11 genes by Etest method.
For test [8], the system named is Escherichia coli. The test can be described thus: Antibacterial activity against Escherichia coli J53 transconjugated with Klebsiella pneumoniae isolate VA375 containing qnrA1, blaTEM-1, blaSHV-11genes by Etest method. The gist of the method:
as §1

Test [9] concerns Escherichia coli. The test can be described thus: Antibacterial activity against Escherichia coli J53 by Etest method.
For test [10], the system named is Klebsiella pneumoniae. Kind of test: Antibacterial activity against Klebsiella pneumoniae isolate VA367 with blaKPC-3, qnrB19, blaTEM-1, blaSHV-11, blaSHV-12, aac(6')-1b genes by Etest method.

The MIC is the smallest concentration in the dilution series that meets the test's criterion for growth inhibition. Low values mean greater potency, high ones weaker potency. For the molecule `CO/N=C(\C(=O)N[C@@H]1C(=O)N2C(C(=O)O)=C(CSc3nc(=O)c(O)nn3C)CS[C@H]12)c1csc(N)n1` [CEFTRIAXONE], the minimal inhibitory concentration (MIC) in the test with Klebsiella pneumoniae [1] was 32 µg/mL (≈ 57.7 µM); in the test on Escherichia coli [2], 8 µg/mL (≈ 14.4 µM); in the test on Klebsiella pneumoniae [3], not below 64 µg/mL; against Escherichia coli [4], 8 µg/mL (≈ 14.4 µM); in the test with Escherichia coli [5], not above 1 µg/mL.

As for `CN(C)c1cc(NC(=O)CNC(C)(C)C)c(O)c2c1C[C@H]1C[C@H]3[C@H](N(C)C)C(O)=C(C(N)=O)C(=O)[C@@]3(O)C(O)=C1C2=O` [TIGECYCLINE], the minimal inhibitory concentration (MIC) against Escherichia coli [6] is 0.5 µg/mL (≈ 0.854 µM); with Klebsiella pneumoniae [7] it was 1.5 µg/mL (≈ 2.56 µM); against Escherichia coli [8], 0.5 µg/mL (≈ 0.854 µM); in the test on Escherichia coli [9] it was 0.5 µg/mL (≈ 0.854 µM).

Regarding `NCC[C@H](O)C(=O)N[C@@H]1C[C@H](N)[C@@H](O[C@H]2O[C@H](CN)[C@@H](O)[C@H](O)[C@H]2O)[C@H](O)[C@H]1O[C@H]1O[C@H](CO)[C@@H](O)[C@H](N)[C@H]1O` [AMIKACIN], the MIC is not above 2 µg/mL against Klebsiella pneumoniae [1]; 16 µg/mL (≈ 27.3 µM) against Escherichia coli [2]; not below 64 µg/mL against Klebsiella pneumoniae [3]; not above 2 µg/mL in the test on Escherichia coli [4]; not above 2 µg/mL in the test on Escherichia coli [5].

In the case of `CCN1CCN(C(=O)N[C@@H](C(=O)N[C@@H]2C(=O)N3[C@@H]2SC(C)(C)[C@@H]3C(=O)O)c2ccccc2)C(=O)C1=O` [PIPERACILLIN], the MIC with Klebsiella pneumoniae [1] was not below 128 µg/mL; with Escherichia coli [2], not below 128 µg/mL; in the test with Klebsiella pneumoniae [3], not below 128 µg/mL; against Escherichia coli [4] it was not below 128 µg/mL; with Escherichia coli [5] it was not above 4 µg/mL.

On to COLISTIN, for which the MIC against Escherichia coli [6] amounted to 0.38 µg/mL; in the test with Klebsiella pneumoniae [7] it was 1 µg/mL; against Escherichia coli [8] it was 0.38 µg/mL; with Escherichia coli [9], 0.38 µg/mL.

For `NC[C@H]1O[C@H](O[C@H]2[C@H](O)[C@@H](O[C@H]3O[C@H](CO)[C@@H](O)[C@H](N)[C@H]3O)[C@H](N)C[C@@H]2N)[C@H](N)C[C@@H]1O` [TOBRAMYCIN], the MIC in the test on Klebsiella pneumoniae [1] was not below 16 µg/mL; in the test with Escherichia coli [2], not below 16 µg/mL; in the test with Klebsiella pneumoniae [3], not below 16 µg/mL; against Escherichia coli [4] it was 4 µg/mL (≈ 8.56 µM); against Escherichia coli [5], not above 1 µg/mL.

For the molecule `O=C(O)c1cn(C2CC2)c2cc(N3CCNCC3)c(F)cc2c1=O` [CIPROFLOXACIN], the MIC against Klebsiella pneumoniae [7] is 0.75 µg/mL (≈ 2.26 µM); with Klebsiella pneumoniae [10], not below 32 µg/mL.

For the molecule `CC(C)(O/N=C(\C(=O)N[C@@H]1C(=O)N2C(C(=O)[O-])=C(C[n+]3ccccc3)CS[C@H]12)c1csc(N)n1)C(=O)O` [CEFTAZIDIME], the minimum inhibitory concentration (MIC) against Klebsiella pneumoniae [1] was not below 64 µg/mL; in the test with Escherichia coli [2], 32 µg/mL (≈ 58.5 µM); with Klebsiella pneumoniae [3] it was not below 64 µg/mL; with Escherichia coli [4], not below 64 µg/mL; in the test with Escherichia coli [5], not above 1 µg/mL.

For `O=C1CN(/N=C/c2ccc([N+](=O)[O-])o2)C(=O)N1` [NITROFURANTOIN], the MIC with Klebsiella pneumoniae [1] is 64 µg/mL (≈ 269 µM); with Escherichia coli [2], not above 16 µg/mL; against Klebsiella pneumoniae [3], not below 512 µg/mL; in the test with Escherichia coli [4], not above 16 µg/mL; with Escherichia coli [5], not above 16 µg/mL.

With `C[C@@H](O)[C@H]1C(=O)N2C(C(=O)O)=C(SCCNC=N)C[C@H]12` [IMIPENEM ANHYDROUS], the MIC was 2 µg/mL (≈ 6.68 µM) against Klebsiella pneumoniae [1]; 4 µg/mL (≈ 13.4 µM) against Escherichia coli [6]; 4 µg/mL (≈ 13.4 µM) against Escherichia coli [2]; 2 µg/mL (≈ 6.68 µM) in the test with Klebsiella pneumoniae [3]; 8 µg/mL (≈ 26.7 µM) with Klebsiella pneumoniae [7]; not above 1 µg/mL against Escherichia coli [4]. Besides, the minimum inhibitory concentration (MIC) with Klebsiella pneumoniae [10] was 16 µg/mL (≈ 53.4 µM); against Escherichia coli [8], 0.38 µg/mL (≈ 1.27 µM); in the test with Escherichia coli [5], not above 1 µg/mL.

As to `C[C@@H](O)[C@H]1C(=O)N2C(C(=O)O)=C(S[C@@H]3CN[C@H](C(=O)N(C)C)C3)[C@H](C)[C@H]12` [MEROPENEM], the MIC in the test with Klebsiella pneumoniae [1] is 1 µg/mL (≈ 2.61 µM); in the test on Escherichia coli [6] it was 4 µg/mL (≈ 10.4 µM); against Escherichia coli [2], 1 µg/mL (≈ 2.61 µM); with Klebsiella pneumoniae [3], 2 µg/mL (≈ 5.22 µM); against Klebsiella pneumoniae [7], 4 µg/mL (≈ 10.4 µM); against Escherichia coli [4] it was not above 0.25 µg/mL. For the same molecule, the minimum inhibitory concentration (MIC) was 8 µg/mL (≈ 20.9 µM) with Klebsiella pneumoniae [10], 0.38 µg/mL (≈ 0.991 µM) with Escherichia coli [8], not above 0.25 µg/mL against Escherichia coli [5] and 0.047 µg/mL (≈ 0.123 µM) in the test on Escherichia coli [9].

For `C[C@H]1COc2c(N3CCN(C)CC3)c(F)cc3c(=O)c(C(=O)O)cn1c23.C[C@H]1COc2c(N3CCN(C)CC3)c(F)cc3c(=O)c(C(=O)O)cn1c23.O` [LEVOFLOXACIN], the MIC is 0.75 µg/mL against Escherichia coli [6]; not below 8 µg/mL in the test on Klebsiella pneumoniae [3]; 0.75 µg/mL against Klebsiella pneumoniae [7]; not below 32 µg/mL with Klebsiella pneumoniae [10]; 1.5 µg/mL in the test with Escherichia coli [8]; not above 0.25 µg/mL against Escherichia coli [5]. The same molecule returned a minimal inhibitory concentration (MIC) against Escherichia coli [9] of 0.25 µg/mL.

Take `C[C@@H](O)[C@H]1C(=O)N2C(C(=O)O)=C(S[C@@H]3CN[C@H](C(=O)Nc4cccc(C(=O)O)c4)C3)[C@H](C)[C@H]12`: the MIC against Escherichia coli [6] turned out to be 2 µg/mL (≈ 4.21 µM); in the test with Klebsiella pneumoniae [7] it was 8 µg/mL (≈ 16.8 µM); with Klebsiella pneumoniae [10], 16 µg/mL (≈ 33.6 µM); against Escherichia coli [8], 0.125 µg/mL (≈ 0.263 µM); against Escherichia coli [9] it was 0.023 µg/mL (≈ 0.0484 µM).

GENTAMICIN: the MIC with Klebsiella pneumoniae [1] was more than 16 µg/mL; in the test with Escherichia coli [2], less than 1 µg/mL; with Klebsiella pneumoniae [3], 4 µg/mL; against Escherichia coli [4], 4 µg/mL; against Escherichia coli [5], less than 1 µg/mL.

Consider `CO/N=C(\C(=O)N[C@@H]1C(=O)N2C(C(=O)O)=C(COC(N)=O)CS[C@H]12)c1ccco1` [CEFUROXIME], for which the MIC against Klebsiella pneumoniae [1] is not below 64 µg/mL; with Escherichia coli [2] it was not below 64 µg/mL; against Klebsiella pneumoniae [3] it was not below 64 µg/mL; with Escherichia coli [4] it was not below 64 µg/mL; in the test on Escherichia coli [5], 16 µg/mL (≈ 37.7 µM).
